Measurements from ChEMBL document CHEMBL1123757, “Selective thromboxane synthetase inhibitors and antihypertensive agents. New derivatives of 4-hydrazino-5H-pyridazino[4,5-b]indole, 4-hydrazinopyridazino[4,5-a]indole, and related compounds” (J Med Chem, 1987).

Experiments:
Rattus norvegicus [1] = experiment: Antihypertensive activity in spontaneously hypertensive rats (SHR) measured by percentage fall in arterial pressure (AP) at 5 mg/kg administered intraperitoneally at 24 h; assay type: functional, Artery; conditions: route intraperitoneal
Outline: (§1)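 Unanesthetized Okamoto-strain SHR, male and female, 8 weeks old, 300–350 g, systolic pressure ≥190 mmHg, heart rate 400–650 beats/min; five animals per dose. Given ip at 2.5 mL/kg, dissolved or suspended in normal saline or saline with 0.2% (carboxymethyl)cellulose and 1.0% Tween 80. Tail AP and CR recorded by mechanical transduction at set times; reported as percentage fall from control.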

Rattus norvegicus [2] = experiment: Percent increase in cardiac rhythm, directly measured on carotid (iv on the jugular vein) of spontaneously hypertensive rats at 1 mg/kg after 15 minutes; assay type: functional, Heart
Outline: (§2)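 Anesthetized (sodium pentobarbital, 70 mg/kg) male and female Okamoto SHR, 8 weeks old, 300–350 g. Given iv into the jugular vein in normal saline. Arterial pressure and cardiac rhythm are recorded directly from the carotid by polygraph at set times after dosing. Each is expressed as percent change from the pre-dose control value.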

[3] = Effect on thromboxane synthetase activity on in vitro platelet aggregation induced by AA at 10e -5 M expressed as percent increase in PGE-2; assay type: functional, Homo sapiens
Outline: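 Human citrated PRP adjusted to 200 000 […], compound at 10^-5 M final in saline/10% ethylene glycol, incubated at 37 °C. Aggregation induced with arachidonic acid 0.6 mM and read by Born absorbance aggregometry. PGE2 and TXB2 in the aggregated samples measured by radioimmunoassay. n = 5.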

[4] = Effect on PGI-2 release from rat aortic tissue at a final concentration of 10e -4 for an incubation time of 25 minutes; assay type: functional
Outline: (§3)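 Female Wistar rats (200–220 g) received heparin 200 IU/kg ip and were killed 10 min later. Aortic pieces of about 25 mm² were washed in ice-cold oxygenated Krebs–Henseleit buffer, then incubated in 1 mL buffer at 37 °C. Compound at 10^-4 M final was added 10 min before tissue transfer. PGI2 release was read as antiaggregatory activity of the incubate on ADP (2×10^-6 M)-induced human PRP aggregation and by 6-keto-PGF1α RIA. n = 4.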

[5] = Effect on PGI-2 release from rat aortic tissue at a final concentration of 10e -4 for an incubation time of 35 minutes; assay type: functional; outline: as §3
Rattus norvegicus [6] = experiment: Antihypertensive activity in spontaneously hypertensive rats (SHR) measured by percentage fall in cardiac rhythm (CR) at 25 mg/kg administered intraperitoneally at 5 h; assay type: functional, Heart; conditions: route intraperitoneal
Outline: (§4)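 Conscious SHR (Okamoto strain), 8 weeks old, male and female, 300–350 g, systolic BP ≥190 mmHg, CR 400–650 beats/min. Given ip or po at 2.5 mL/kg in normal saline or saline with 0.2% (carboxymethyl)cellulose and 1.0% Tween 80. Tail AP and CR recorded by mechanical transduction at 1, 3, 5 and 24 h, five animals per dose. Effect expressed as % fall versus control.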

Homo sapiens [7] = organism: Homo sapiens; experiment: In vitro inhibition of platelet aggregation induced by DD (PRP incubated for 5 minutes at 37 degree C) at 10e-5 M; assay type: functional
Outline: (§5)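 Human venous blood anticoagulated with 3.8% sodium citrate (1:9). PRP from centrifugation at 800 rpm for 10 min at room temperature. Count adjusted with PPP to […]. Compound in saline with 10% ethylene glycol is added to PRP and incubated at 37 °C before the agonist. Agonists: ADP 2×10^-5 M, AA 0.6 mM, PGH2 2.8 μM, adrenaline 0.6 μM. Born absorbance aggregometry; n = 5.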

Rattus norvegicus [8] = experiment: Antihypertensive activity in spontaneously hypertensive rats (SHR) measured by percentage fall in arterial pressure (AP) at 1 mg/kg administered intraperitoneally at 1 h; assay type: functional, Artery; conditions: route intraperitoneal; outline: as §1
Rattus norvegicus [9] = experiment: Antihypertensive activity in spontaneously hypertensive rats (SHR) measured by percentage fall in cardiac rhythm (CR) at 5 mg/kg administered intraperitoneally at 3 h; assay type: functional, Heart; conditions: route intraperitoneal; outline: as §4
Rattus norvegicus [10] = experiment: Antihypertensive activity in spontaneously hypertensive rats (SHR) measured by percentage fall in cardiac rhythm (CR) at 25 mg/kg administered intraperitoneally at 3 h; assay type: functional, Heart; conditions: route intraperitoneal; outline: as §1
Rattus norvegicus [11] = experiment: Antihypertensive activity in spontaneously hypertensive rats (SHR) measured by percentage fall in arterial pressure (AP) at 5 mg/kg administered intraperitoneally at 1 h; assay type: functional, Artery; conditions: route intraperitoneal; outline: as §1
Cavia porcellus = experiment: Ex vivo inhibition of platelet aggregation induced by AA at 100 mg/kg; assay type: functional
Outline: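 Fasted male or female guinea pigs (250–300 g, five per group) dosed orally in normal saline or saline with 0.2% (carboxymethyl)cellulose/1.0% Tween 80; controls given vehicle. Under ether, cardiac blood collected into 3.8% citrate. PRP adjusted to […] and aggregation induced by ADP (second wave) or AA, read by absorbance aggregometry. PGE2 and TXB2 measured by RIA.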

Homo sapiens [12] = organism: Homo sapiens; experiment: In vitro inhibition of platelet aggregation induced by ADP-II (PRP incubated for 5 minutes at 37 degree C) at 10e-5 M; assay type: functional; outline: as §5
Rattus norvegicus [13] = experiment: Antihypertensive activity in spontaneously hypertensive rats (SHR) measured by percentage fall in arterial pressure (AP) at 5 mg/kg administered intraperitoneally at 5 h; assay type: functional, Artery; conditions: route intraperitoneal; outline: as §1
Rattus norvegicus [14] = experiment: Antihypertensive activity in spontaneously hypertensive rats (SHR) measured by percentage fall in cardiac rhythm (CR) at 25 mg/kg administered intraperitoneally at 24 h; assay type: functional, Heart; conditions: route intraperitoneal; outline: as §1
Rattus norvegicus [15] = experiment: Antihypertensive activity in spontaneously hypertensive rats (SHR) measured by percentage fall in cardiac rhythm (CR) at 1 mg/kg administered intraperitoneally at 3 h; assay type: functional, Heart; conditions: route intraperitoneal; outline: as §1
Rattus norvegicus [16] = experiment: Antihypertensive activity in spontaneously hypertensive rats (SHR) measured by percentage fall in arterial pressure (AP) at 1 mg/kg administered intraperitoneally at 3 h; assay type: functional, Artery; conditions: route intraperitoneal; outline: as §1
Rattus norvegicus [17] = experiment: Antihypertensive activity in spontaneously hypertensive rats (SHR) measured by percentage fall in cardiac rhythm (CR) at 5 mg/kg administered intraperitoneally at 5 h; assay type: functional, Heart; conditions: route intraperitoneal; outline: as §4
Rattus norvegicus [18] = experiment: Antihypertensive activity in spontaneously hypertensive rats (SHR) measured by percentage fall in cardiac rhythm (CR) at 25 mg/kg administered perorally at 3 h; assay type: functional, Heart; conditions: route oral; outline: as §4
Homo sapiens [19] = organism: Homo sapiens; experiment: In vitro inhibition of platelet aggregation induced by adrenaline at 10e-5 M; assay type: functional; outline: as §5
Rattus norvegicus [20] = experiment: Percent fall in systolic blood pressure, directly measured on carotid (iv on the jugular vein) of spontaneously hypertensive rats at 1 mg/kg after 240 minutes; assay type: functional, Artery; outline: as §2
Homo sapiens [21] = organism: Homo sapiens; experiment: In vitro inhibition of platelet aggregation induced by PGH-2 (PRP incubated for 60 minutes at 37 degree C) at 10e-5 M; assay type: functional; conditions: 1 h; outline: as §5
Rattus norvegicus [22] = experiment: Antihypertensive activity in spontaneously hypertensive rats (SHR) measured by percentage fall in arterial pressure (AP) at 25 mg/kg administered intraperitoneally at 1 h; assay type: functional, Artery; conditions: route intraperitoneal; outline: as §1
Rattus norvegicus [23] = experiment: Antihypertensive activity in spontaneously hypertensive rats (SHR) measured by percentage fall in cardiac rhythm (CR) at 25 mg/kg administered intraperitoneally at 1 h; assay type: functional, Heart; conditions: route intraperitoneal; outline: as §1
Rattus norvegicus [24] = experiment: Antihypertensive activity in spontaneously hypertensive rats (SHR) measured by percentage fall in arterial pressure (AP) at 25 mg/kg administered intraperitoneally at 3 h; assay type: functional, Artery; conditions: route intraperitoneal; outline: as §1
Rattus norvegicus [25] = experiment: Percent fall in systolic blood pressure, directly measured on carotid (iv on the jugular vein) of spontaneously hypertensive rats at 1 mg/kg after 5 minutes; assay type: functional, Artery; outline: as §2

COc1ccc2[nH]c3c(NN)nncc3c2c1.Cl
Decrease in AP (Rattus norvegicus [1]): 9%
Increase (Rattus norvegicus [2]): 11%
Increase [3]: 47%
Inhibition [4]: 45%
Inhibition [5]: 25%
Decrease in CR (Rattus norvegicus [6]): 24%
inhibition at 10 µM (Homo sapiens [7]): 100%
Decrease in AP (Rattus norvegicus [8]): 32%
Decrease in CR (Rattus norvegicus [9]): -8%
Decrease in CR (Rattus norvegicus [10]): 19%
Decrease in AP (Rattus norvegicus [11]): 50%
inhibition in vivo at 100 mg/kg (Cavia porcellus): 100%
inhibition at 10 µM (Homo sapiens [12]): 100%
Decrease in AP (Rattus norvegicus [13]): 26%
Decrease in CR (Rattus norvegicus [14]): 38%
Decrease in CR (Rattus norvegicus [15]): 8%
Decrease in AP (Rattus norvegicus [16]): 5%
Decrease in CR (Rattus norvegicus [17]): -6%
Decrease in CR (Rattus norvegicus [18]): -14%
inhibition at 10 µM (Homo sapiens [19]): 100%
Decrease in blood pressure (Rattus norvegicus [20]): 30%
inhibition at 10 µM (Homo sapiens [21]): 100%
Decrease in AP (Rattus norvegicus [22]): 58%
Decrease in CR (Rattus norvegicus [23]): 22%
Decrease in AP (Rattus norvegicus [24]): 57%
Decrease in blood pressure (Rattus norvegicus [25]): 30%
